Results taken from article PMC5443258 (Cancer cell, 2017).
Where a SMILES comes first, the peptide text is derived from it. Where no end group is shown, it is not given here. [ ]: non-standard residue; d: D form.

Key:
ERG protein = biological target: T1, ERG protein (Homo sapiens, UniProt P11308); experiment: Biolayer interferometry
T1 sequence (P11308 1-479): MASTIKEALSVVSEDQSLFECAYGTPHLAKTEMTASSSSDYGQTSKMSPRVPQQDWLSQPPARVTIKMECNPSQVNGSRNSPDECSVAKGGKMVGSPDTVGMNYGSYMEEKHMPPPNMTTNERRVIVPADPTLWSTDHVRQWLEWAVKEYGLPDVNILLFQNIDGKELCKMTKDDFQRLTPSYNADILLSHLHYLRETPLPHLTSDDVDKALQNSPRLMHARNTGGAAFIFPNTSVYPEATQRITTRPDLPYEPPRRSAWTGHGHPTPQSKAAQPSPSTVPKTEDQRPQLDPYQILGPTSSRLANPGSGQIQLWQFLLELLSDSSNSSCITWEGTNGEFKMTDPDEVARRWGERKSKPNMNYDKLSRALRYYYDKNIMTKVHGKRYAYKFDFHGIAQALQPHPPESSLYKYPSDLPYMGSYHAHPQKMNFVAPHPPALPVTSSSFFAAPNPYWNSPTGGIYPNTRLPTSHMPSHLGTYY

ERG:AR interaction = biological target: T2, ERG:AR interaction (Homo sapiens, UniProt P11308); experiment: In vitro peptide competitive pull-down, ERG:AR; assay type: biochemical; conditions: cell-free, Halo-ERG and GST-AR, increasing peptide concentrations, immunoblot
T2 sequence (P11308 1-479): T1 sequence (P11308 1-479)

[1] = biological target: T3, ERG protein in PC3-ERG cells (Homo sapiens, UniProt P11308); experiment: Immunoblot of ERG protein in PC3-ERG cells; assay type: cell-based; conditions: even at 5 μM concentration
T3 sequence (P11308 1-479): T1 sequence (P11308 1-479)

[2] = biological target: T4, ERG protein in RWPE1-ERG cells (Homo sapiens, UniProt P11308); experiment: Immunoblot of ERG protein in RWPE1-ERG cells; assay type: cell-based; conditions: even at 5 μM concentration
T4 sequence (P11308 33-479 limits assumed): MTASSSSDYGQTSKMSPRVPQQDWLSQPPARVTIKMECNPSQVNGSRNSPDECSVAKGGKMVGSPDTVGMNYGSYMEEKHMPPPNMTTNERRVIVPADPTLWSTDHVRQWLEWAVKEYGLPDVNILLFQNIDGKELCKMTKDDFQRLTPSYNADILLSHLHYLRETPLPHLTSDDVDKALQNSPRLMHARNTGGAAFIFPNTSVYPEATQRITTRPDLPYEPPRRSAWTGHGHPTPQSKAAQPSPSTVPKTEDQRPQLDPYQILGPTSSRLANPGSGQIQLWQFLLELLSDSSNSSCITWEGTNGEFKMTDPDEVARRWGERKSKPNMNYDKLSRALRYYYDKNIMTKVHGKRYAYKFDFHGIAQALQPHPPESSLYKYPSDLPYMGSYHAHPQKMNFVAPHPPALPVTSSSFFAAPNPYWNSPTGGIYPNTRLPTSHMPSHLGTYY

[3] = biological target: T5, ERG protein in VCaP cells (Homo sapiens, UniProt P11308); assay type: cell-based
T5 sequence (P11308 33-479 limits assumed): T4 sequence (P11308 33-479 limits assumed)

VCaP xenografts = experiment: VCaP xenograft mouse model; assay type: in vivo, mice; conditions: 25 mg/kg, IP-Western blot, compared to mutant peptide
In short: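 Mice carried VCaP xenografts staged for three weeks, with 10 per group. Test compound or mutant control peptide was given IP at 25 mg/kg daily. Tumors were collected 24 h after the final dose and lysed in MOPS pH 7.0 buffer with phosphatase and protease inhibitors. For IP-Western, 0.5–1.0 mg lysate was precleared, incubated with 2 μg anti-ERG at 4°C for 4 h, then with protein A/G beads overnight, and immunoblotted.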

[4] = biological target: T6, ERG protein in HUVEC cells (Homo sapiens, UniProt P11308); experiment: Cellular thermal shift assay; assay type: cell-based
T6 sequence (P11308 1-479): T1 sequence (P11308 1-479)

[5] = biological target: T5, ERG protein in VCaP cells; experiment: Cellular thermal shift assay; assay type: cell-based; conditions: 50°C, 3 hours treatment
[6] = test system: ERG recruitment to chromatin; experiment: ChIP and ChIP-seq in VCaP cells; assay type: cell-based
In short: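 VCaP cells were exposed to 50 μM test compound or mutant control peptide for 12 h. Cells were cross-linked in 1% formaldehyde for 10 min, quenched with glycine, and sonicated to ~200 bp fragments. Chromatin from 5×10^6 cells was incubated with antibody overnight at 4°C, and crosslinks were reversed at 67°C for 4–5 h. ChIP-seq ERG signal was normalized and taken at summits of 4th-quartile peaks (mutant-control sample), ±400 bp.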

VCaP cells = test system: VCaP cells; design: species or system chicken; conditions: in vivo, 25 mg/kg
ERG:DNA-PKcs interaction = biological target: T7, ERG:DNA-PKcs interaction (Homo sapiens, UniProt P11308); experiment: Co-immunoprecipitation from VCaP xenograft tumors after single dose; assay type: in vivo, mice; conditions: single 25 mg/kg dose IP, three and six hours post injection, co-IP immunoblot
T7 sequence (P11308 33-479 limits assumed): T4 sequence (P11308 33-479 limits assumed)

ERG_Y373A = ERG_Y373A (Homo sapiens, UniProt P11308, Y373A); experiment: biochemical
ERG:EBS DNA interaction = ERG:EBS DNA interaction (Homo sapiens, UniProt P11308)

Compound	Kd (ERG protein)	disruption of direct ERG:AR interaction (ERG:AR interaction)	effect on ERG protein in PC3-ERG cells [1]	effect on ERG protein in RWPE1-ERG cells [2]	ERG protein half-life in the presence of cycloheximide [3]	ERG protein in VCaP xenograft tumors after 18 days treatment (VCaP xenografts)	thermal shift of soluble ERG protein in HUVEC cells (CETSA) [4]	solubility of ERG protein, isothermal dose-response [5]	average ERG ChIP-seq signal for 4th quartile peaks ([6]; 50 μM, 12 hours, compared to mutant peptide)	ERG and DNA-PKcs enrichment at ERG-regulated genomic loci (ChIP) ([6]; 12 hours treatment)	ERG-mediated invasion in CAM (VCaP cells)	ERG:DNA-PKcs interaction in xenograft tumors (ERG:DNA-PKcs interaction)	Kd (ERG_Y373A)	disruption of ERG:EBS DNA interaction (ERG:EBS DNA interaction)
LSFGSLP [EIP2]	1.8 µM	disrupted												
CC(C)C[C@@H](NC(=O)[C@@H](CO)NC(=O)[C@@H](Cc1ccccc1)NC(=O)CNC(=O)[C@@H](CO)NC(=O)[C@@H](CC(C)C)NC(=O)[C@H]1CCCN1)C(=O)O [RI-EIP2] (H-[dP][dL][dS]G[dF][dS][dL]-OH)	1.28 µM		destabilized	destabilized										
CC(C)C[C@@H](NC(=O)[C@H]1CCCN1C(=O)[C@H]1CCCN1C(=O)[C@@H](Cc1ccc(O)cc1)NC(=O)[C@@H](CC(C)C)NC(=O)[C@@H](Cc1ccccc1)NC(=O)[C@H](N)[C@H](C)O)C(=O)O [RI-EIP1] (H-[dT][dF][dL][dY][dP][dP][dL]-OH)	0.94 µM		destabilized	destabilized	significantly shortened	degradation of ERG protein	no clear thermal shift	increased in a dose-dependent fashion	markedly reduced	inhibited	blocked	blocked		
LPPYLFT [EIP1]	0.6 µM	disrupted											> 100 µM	effectively disrupted
